Measured values reported in ChEMBL document CHEMBL1152411, “Antiplasmodial isoflavanones from the roots of Sophora mollis” (J Nat Prod, 2009).

Columns and labels:
[1] = system: Plasmodium falciparum; test: Antiplasmodial activity against chloroquine-sensitive Plasmodium falciparum D10; format: functional, organism-based
Outline: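 Asexual erythrocytic-stage P. falciparum kept in continuous in vitro culture (Trager–Jensen). Activity measured by the parasite lactate dehydrogenase assay, with chloroquine diphosphate as reference drug.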

[2] = Selectivity index, ratio of IC50 for CHO cells to IC50 for chloroquine-sensitive Plasmodium falciparum D10; format: toxicity, cell-based; details: hamster; read-out: Ratio IC50
[3] = system: CHO; test: Cytotoxicity against CHO cells by MTT assay; format: cell-based, Cricetulus griseus
Outline: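 Chinese hamster ovary (CHO) cells; growth and survival measured by MTT assay. Samples run in triplicate on one occasion, with emetine dihydrochloride as reference drug.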

[4] = Plasmodium falciparum, D10, read-out: IC50
[5] = Cricetulus griseus, CHO, read-out: IC50

Compound | IC50 [1, 4] | IC50 [1] | selectivity ratio [2] | IC50 [3, 5] | IC50 ([3]; cho)
O=c1c(-c2ccc(O)cc2)coc2c(O)c(O)ccc12 | 17.8 µM |  |  |  | Not Active
COc1cc2ccc(=O)oc2cc1O [SCOPOLETIN] | 494 µM |  |  |  | Not Active
Oc1ccc2c(c1)OC[C@@H]1c3cc4c(cc3O[C@H]21)OCO4 [(+)-MAACKIAIN] | 177 µM |  |  |  | Not Active
CC[C@H]1CN2CCc3cc(OC)c(OC)cc3[C@@H]2C[C@@H]1C[C@H]1NCCc2cc(OC)c(OC)cc21 [EMETINE] |  |  |  | 0.12 µM | 
O=C(/C=C/c1ccc(O)cc1)c1ccc(O)cc1O [ISOLIQUIRITIGENIN] | 32 µM |  | 1 | 45.9 µM | 
O=c1cc(-c2ccc(O)c(O)c2)oc2cc(O)ccc12 | 19.3 µM |  | 3 | 49.3 µM | 

Second part, led by results:

IC50 [1, 4] | IC50 [1] | Compound | selectivity ratio [2] | IC50 [3, 5] | IC50 ([3]; cho)
106 µM |  | COc1c(O)cc([C@]2(O)COc3cc(O)cc(O)c3C2=O)c(OC)c1CC=C(C)C [SOPHONOROL D] | 2 | 172 µM | 
41 µM |  | COc1cc(O)c2c(c1CC=C(C)C)OC[C@@](O)(c1ccc(O)c(CC=C(C)C)c1OC)C2=O [SOPHONOROL F] | 3 |  | 
12.8 µM |  | COc1ccc([C@]2(O)COc3c(CC=C(C)C)c(O)cc(O)c3C2=O)c(OC)c1CC=C(C)C [SOPHONOROL E] | 13 | 169 µM | 
12.9 µM |  | COc1c([C@]2(O)COc3c4c(cc(O)c3C2=O)OC(C)(C)CC4)ccc2c1CCC(C)(C)O2 [SOPHONOROL C] |  |  | Not Active
 | Not Active | COc1c([C@]2(O)COc3cc(O)cc(O)c3C2=O)ccc2c1C=CC(C)(CO)O2 (stereo not given in full) [SOPHORONOL B] |  |  | Not Active
 | Not Active | CC1(C)C=Cc2c(ccc([C@]3(O)COc4cc(O)cc(O)c4C3=O)c2O)O1 [SOPHORONOL A] |  |  | Not Active
114 µM |  | COc1c(C2(O)COc3cc(O)cc(O)c3C2=O)ccc2c1C=CC(C)(C)O2 (stereo not given) [SOPHORONOL] | 2 | 223 µM | 
